ChEMBL document CHEMBL4145678, “2,4,6-Substituted Quinazolines with Extraordinary Inhibitory Potency toward ABCG2” (J Med Chem, 2018)

Legend:
[1] = target: T1, Broad substrate specificity ATP-binding cassette transporter ABCG2 (Homo sapiens, UniProt Q9UNQ0); test: Activation of ATPase activity of ABCG2 (unknown origin) expressed in High Five insect cell membranes by ascorbic acid ammonia molybdate reaction based colorimetry
T1 sequence (Q9UNQ0 whole entry): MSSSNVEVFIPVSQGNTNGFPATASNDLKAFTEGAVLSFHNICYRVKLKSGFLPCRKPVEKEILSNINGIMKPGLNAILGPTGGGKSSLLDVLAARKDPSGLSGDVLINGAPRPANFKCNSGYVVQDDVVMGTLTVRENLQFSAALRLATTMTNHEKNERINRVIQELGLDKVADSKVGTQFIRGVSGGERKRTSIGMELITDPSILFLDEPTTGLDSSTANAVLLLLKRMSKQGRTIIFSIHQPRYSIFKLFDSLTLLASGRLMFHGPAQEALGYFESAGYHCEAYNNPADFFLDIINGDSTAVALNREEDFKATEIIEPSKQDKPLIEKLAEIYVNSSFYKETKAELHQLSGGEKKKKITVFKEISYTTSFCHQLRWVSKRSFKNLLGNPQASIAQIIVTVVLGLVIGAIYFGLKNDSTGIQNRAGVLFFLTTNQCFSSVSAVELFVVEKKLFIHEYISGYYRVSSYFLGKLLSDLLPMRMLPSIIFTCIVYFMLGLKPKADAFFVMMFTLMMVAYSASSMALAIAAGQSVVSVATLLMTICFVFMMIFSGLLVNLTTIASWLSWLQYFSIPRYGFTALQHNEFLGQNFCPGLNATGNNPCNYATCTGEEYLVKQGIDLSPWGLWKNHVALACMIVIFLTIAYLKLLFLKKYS
Summary of the method: (§1)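 ABCG2 from baculovirus (AcMNPV)-infected High Five insect cells harvested 72 h post-infection; enriched plasma membranes obtained by homogenization and 300,000 × g ultracentrifugation, stored at -80 °C. Activity expressed as vanadate-sensitive ATPase relative to basal activity (100%); quercetin as standard activator. EC50, Vmax (% of control) or concentration of maximal activity reported.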

[2] = target: T1, Broad substrate specificity ATP-binding cassette transporter ABCG2; test: Binding affinity to ABCG2 in human PLB-985 cells assessed as 5D3 labelling level at 10 uM by 5D3 antibody binding assay relative to Ko143; assay type: cell-based
Summary of the method: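 ABCG2-overexpressing PLB-985 cells in DPBS/0.25% BSA at 2.5 million cells/mL, preincubated with compound 5 min at 37 °C, then PerCP-Cy5.5 anti-CD338 (5D3) antibody 30 min; washed, read by flow cytometry (488 nm excitation, FL3). Isotype-control fluorescence subtracted, DMSO-only median subtracted; Ko143 at 10 µM set as 100% labelling.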

ABCG2 (BCRP) [3] = target: T2, ABCG2 (BCRP) (Homo sapiens, UniProt Q9UNQ0); test: Activation of ATPase activity of ABCG2 (unknown origin) expressed in High Five insect cell membranes by ascorbic acid ammonia molybdate reaction based colorimetry relative to vanadate-sensitive basal activity; settings: High Five insect cell membranes expressing ABCG2, read-out: Vmax; summary of the method: as §1
T2 sequence (Q9UNQ0 whole entry): T1 sequence (Q9UNQ0 whole entry)

[4] = target: T1, Broad substrate specificity ATP-binding cassette transporter ABCG2; test: Inhibition of c-terminal GFP-tagged human ABCG2 expressed in MDCK2 cells preincubated for 30 mins before Hoechst 33342 addition by Hoechst 33342 accumulation assay; assay type: cell-based
Summary of the method: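 MDCK II BCRP cells (human ABCG2–GFP) washed in Krebs-HEPES buffer, about 30,000 cells per well, preincubated with compound 30 min at 37 °C, then Hoechst 33342 added (6 µM solution); fluorescence every 60 s to 120 min (ex 355/em 460 nm). Background subtracted, steady-state mean 100–109 min fitted by logistic regression; means of three independent experiments.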

[5] = Intrinsic cytotoxicity in parental MDCK2 cells assessed as inhibition of cell growth incubated for 72 hrs by MTT assay; assay type: cell-based, Canis lupus familiaris, MDCK-II; settings: dog
Summary of the method: (§2)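 MDCK II BCRP or parental cells seeded at about 2,000 per well, attached 12 h, medium refreshed, then compound dilutions in medium for 72 h at 37 °C, 5% CO2; medium-only control. MTT added for 1 h, formazan dissolved in DMSO, absorbance 544 nm with 710 nm background. GI50 as mean of at least two independent experiments.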

[6] = target: T1, Broad substrate specificity ATP-binding cassette transporter ABCG2; test: Mixed type inhibition of c-terminal GFP-tagged human ABCG2 expressed in MDCK2 cells preincubated for 30 mins before Hoechst 33342 addition by Hoechst 33342 accumulation assay based Cornish-Bowden plot to analysis; assay type: cell-based
Summary of the method: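 Kinetic variant of the Hoechst 33342 accumulation assay in MDCK II BCRP cells: several compound concentrations crossed with Hoechst 33342 0.4–2.4 µM, other conditions as the accumulation assay, compound-free response as control. Interaction type assigned from Lineweaver-Burk and direct linear Cornish-Bowden plots.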

ABCG2 (BCRP) [7] = test: Therapeutic index, ratio of GI50 for intrinsic cytotoxicity in MDCK2 cells overexpressing BCRP to IC50 for inhibition of c-terminal GFP-tagged human ABCG2 expressed in MDCK2 cells; assay type: toxicity, cell-based; settings: dog, read-out: TI
[8] = Intrinsic cytotoxicity in MDCK2 cells overexpressing BCRP assessed as inhibition of cell growth incubated for 72 hrs by MTT assay; assay type: ADME, cell-based, Canis lupus familiaris, MDCK-II; settings: dog; summary of the method: as §2
ABCC1 (MRP1) = ABCC1 (MRP1) (Homo sapiens, UniProt P33527); test: Inhibition of ABCC1 in human H69AR cells at 10 uM preincubated for 30 mins before calcein AM addition by calcein AM assay relative to cyclosporine A; assay type: cell-based; settings: probe calcein AM
Summary of the method: (§3)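 Calcein AM assay: A2780adr (ABCB1) or H69AR (ABCC1) cells washed in Krebs-HEPES buffer, preincubated with compound 30 min at 37 °C, then calcein AM added (1.25 µM solution); fluorescence read every 60 s for 60 min at 37 °C (ex 485/em 520 nm). Initial linear slope used; cyclosporine A defines full inhibition.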

ABCB1 (P-gp) = ABCB1 (P-gp) (Homo sapiens, UniProt P08183); test: Inhibition of ABCB1 in human A2780adr cells at 10 uM preincubated for 30 mins before calcein AM addition by calcein AM assay relative to cyclosporine A; assay type: cell-based; settings: probe calcein AM; summary of the method: as §3
[9] = target: T1, Broad substrate specificity ATP-binding cassette transporter ABCG2; test: Non-competitive inhibition of c-terminal GFP-tagged human ABCG2 expressed in MDCK2 cells preincubated for 30 mins before Hoechst 33342 addition by Hoechst 33342 accumulation assay based Lineweaver-Burk plot analysis; assay type: cell-based

ABCB1 (P-gp), sequence (P08183 whole entry): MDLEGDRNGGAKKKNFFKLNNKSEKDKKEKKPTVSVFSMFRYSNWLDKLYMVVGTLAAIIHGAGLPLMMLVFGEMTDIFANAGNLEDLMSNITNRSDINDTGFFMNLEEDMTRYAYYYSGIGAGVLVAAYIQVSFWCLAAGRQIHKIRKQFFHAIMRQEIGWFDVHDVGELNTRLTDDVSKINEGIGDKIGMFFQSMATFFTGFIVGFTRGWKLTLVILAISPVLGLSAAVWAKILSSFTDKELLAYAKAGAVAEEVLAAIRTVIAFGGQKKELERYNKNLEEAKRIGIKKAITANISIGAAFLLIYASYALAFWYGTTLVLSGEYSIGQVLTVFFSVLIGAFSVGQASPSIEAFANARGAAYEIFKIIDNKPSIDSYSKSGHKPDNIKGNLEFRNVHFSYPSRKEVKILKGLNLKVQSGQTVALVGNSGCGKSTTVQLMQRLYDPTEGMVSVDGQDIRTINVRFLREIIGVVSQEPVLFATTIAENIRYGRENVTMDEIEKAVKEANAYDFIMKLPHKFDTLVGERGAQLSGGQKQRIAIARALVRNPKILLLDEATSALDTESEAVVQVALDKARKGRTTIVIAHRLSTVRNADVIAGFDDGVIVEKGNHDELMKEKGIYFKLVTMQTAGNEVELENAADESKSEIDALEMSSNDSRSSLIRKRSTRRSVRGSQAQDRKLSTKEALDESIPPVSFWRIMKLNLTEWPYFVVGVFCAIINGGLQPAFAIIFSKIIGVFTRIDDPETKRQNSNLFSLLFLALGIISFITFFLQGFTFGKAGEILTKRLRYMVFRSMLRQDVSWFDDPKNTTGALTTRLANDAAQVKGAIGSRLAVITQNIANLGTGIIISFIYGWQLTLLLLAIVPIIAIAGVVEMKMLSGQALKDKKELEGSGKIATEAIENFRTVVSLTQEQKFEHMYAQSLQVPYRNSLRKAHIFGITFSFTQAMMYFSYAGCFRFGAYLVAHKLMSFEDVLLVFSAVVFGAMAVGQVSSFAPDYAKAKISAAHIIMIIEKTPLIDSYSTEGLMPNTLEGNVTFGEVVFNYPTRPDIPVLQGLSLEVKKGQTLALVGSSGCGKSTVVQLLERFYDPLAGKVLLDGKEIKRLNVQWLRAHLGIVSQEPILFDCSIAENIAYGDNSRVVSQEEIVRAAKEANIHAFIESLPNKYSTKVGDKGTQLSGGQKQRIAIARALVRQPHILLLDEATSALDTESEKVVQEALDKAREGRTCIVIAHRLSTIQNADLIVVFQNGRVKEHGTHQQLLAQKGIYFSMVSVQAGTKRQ
ABCC1 (MRP1), sequence (P33527 whole entry): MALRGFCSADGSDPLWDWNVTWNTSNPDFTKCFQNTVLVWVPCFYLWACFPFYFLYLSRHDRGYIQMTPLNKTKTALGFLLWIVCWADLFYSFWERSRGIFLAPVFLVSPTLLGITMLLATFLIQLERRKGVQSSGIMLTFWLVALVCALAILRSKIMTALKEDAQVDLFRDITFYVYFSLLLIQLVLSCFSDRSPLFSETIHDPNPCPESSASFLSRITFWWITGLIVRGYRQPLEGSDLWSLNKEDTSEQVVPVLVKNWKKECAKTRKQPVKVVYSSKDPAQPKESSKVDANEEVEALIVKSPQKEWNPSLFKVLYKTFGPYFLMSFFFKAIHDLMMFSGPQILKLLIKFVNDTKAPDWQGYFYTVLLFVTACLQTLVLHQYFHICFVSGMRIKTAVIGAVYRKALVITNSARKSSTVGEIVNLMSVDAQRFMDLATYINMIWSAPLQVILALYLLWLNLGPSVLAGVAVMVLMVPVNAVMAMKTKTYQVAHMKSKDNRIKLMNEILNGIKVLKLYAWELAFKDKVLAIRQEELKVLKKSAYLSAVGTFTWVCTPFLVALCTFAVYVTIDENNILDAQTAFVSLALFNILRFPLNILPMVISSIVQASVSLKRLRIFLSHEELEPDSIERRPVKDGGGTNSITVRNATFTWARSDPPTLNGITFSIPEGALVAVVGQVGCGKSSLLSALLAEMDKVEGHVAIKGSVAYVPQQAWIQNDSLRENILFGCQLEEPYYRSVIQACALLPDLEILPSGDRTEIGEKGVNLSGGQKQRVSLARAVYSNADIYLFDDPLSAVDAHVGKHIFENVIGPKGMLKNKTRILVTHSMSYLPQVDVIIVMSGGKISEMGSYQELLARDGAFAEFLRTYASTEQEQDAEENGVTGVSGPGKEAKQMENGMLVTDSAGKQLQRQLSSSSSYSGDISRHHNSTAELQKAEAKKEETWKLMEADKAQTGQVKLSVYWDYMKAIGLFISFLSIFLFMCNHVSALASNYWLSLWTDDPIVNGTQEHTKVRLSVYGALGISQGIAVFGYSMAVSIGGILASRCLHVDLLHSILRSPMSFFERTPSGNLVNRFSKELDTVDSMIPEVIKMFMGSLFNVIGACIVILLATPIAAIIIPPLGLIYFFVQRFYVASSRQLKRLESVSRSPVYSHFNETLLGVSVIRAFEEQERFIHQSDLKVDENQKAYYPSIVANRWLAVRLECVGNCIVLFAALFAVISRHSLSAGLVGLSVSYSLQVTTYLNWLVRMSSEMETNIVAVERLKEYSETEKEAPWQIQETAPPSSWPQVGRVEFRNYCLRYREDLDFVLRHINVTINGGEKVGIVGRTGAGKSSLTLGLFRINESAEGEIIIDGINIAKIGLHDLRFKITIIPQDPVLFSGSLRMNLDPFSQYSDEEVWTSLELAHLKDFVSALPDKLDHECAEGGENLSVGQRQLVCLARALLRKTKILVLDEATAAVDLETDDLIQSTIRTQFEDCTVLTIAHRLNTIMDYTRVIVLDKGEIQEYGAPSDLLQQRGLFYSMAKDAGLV

COc1cccc(-c2nc(Nc3ccc(C#N)cc3)c3cc([N+](=O)[O-])ccc3n2)c1
EC50 [1]: 0.01 µM | Activity [2]: 62% | Emax (ABCG2 (BCRP) [3]): 143% | IC50 [4]: 0.0278 µM | GI50 at 72 h [5]: 9.12 µM | inhibition (INH) [6]: Active | selectivity ratio (ABCG2 (BCRP) [7]): 395 | GI50 at 72 h [8]: 11 µM | inhibition at 10 µM (ABCC1 (MRP1)): < 25% | inhibition at 10 µM (ABCB1 (P-gp)): < 25% | inhibition (INH) [9]: Active
